# From ChEMBL document CHEMBL1143626, “Morphiceptin analogues containing a dipeptide mimetic structure: an investigation on the bioactive topology at the mu-receptor” (J Med Chem, 2005)
# Where a SMILES comes first, the peptide text is derived from it. [ ]: non-standard residue; d: D form.
# Legend:
# [1] = target: Mu-type opioid receptor (Rattus norvegicus, UniProt P33535); test: Inhibition of [3H]DAMGO binding to rat whole brain Opioid receptor mu
# Outline: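 Rat whole-brain (minus cerebellum) membranes (0.3 mg protein) were incubated with 0.7 nM [3H]DAMGO and peptide (1 nM to 10 µM) for 2 h at 25 °C. Buffer was 50 mM Tris-HCl pH 7.4, 5 mM MgCl2, with protease inhibitors. Nonspecific binding was defined with 10 µM BNTX. Bound ligand was separated by GF/C filtration. Mean ± SEM, ≥3 experiments.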
# [2] = target: Delta-type opioid receptor (Rattus norvegicus) (UniProt P33533); test: Inhibition of [3H]naltrindole binding to rat whole brain Opioid receptor delta at 1-10 uM
# Outline: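 Brain (minus cerebellum) membranes were labelled with [3H]naltrindole as the δ radioligand. […] Mean ± SEM, n experiments.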
# [3] = species: Cavia porcellus; test: Inhibition of isolated guinea pig ileum contraction induced by electrical stimulation; assay type: functional
# Outline: (§1)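 Electrical field stimulation was applied after 30-40 min equilibration: train 100 ms, pulse width 1 ms, pulse interval 10 ms, supramaximal 20 V. Compounds were added cumulatively at 3-fold steps (0.1 nM to 1 µM), with parallel runs in 10 nM naloxone. Isotonic tension was recorded as % of control […]. Efficacy is the maximal inhibition; EC50 is the half-maximal concentration. Mean ± SEM, 4-6 experiments.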
# [4] = species: Cavia porcellus; test: Efficacy against isolated guinea pig ileum contraction induced by electrical stimulation; assay type: functional; outline: as §1
# Chain of Mu-type opioid receptor (P33535 whole entry): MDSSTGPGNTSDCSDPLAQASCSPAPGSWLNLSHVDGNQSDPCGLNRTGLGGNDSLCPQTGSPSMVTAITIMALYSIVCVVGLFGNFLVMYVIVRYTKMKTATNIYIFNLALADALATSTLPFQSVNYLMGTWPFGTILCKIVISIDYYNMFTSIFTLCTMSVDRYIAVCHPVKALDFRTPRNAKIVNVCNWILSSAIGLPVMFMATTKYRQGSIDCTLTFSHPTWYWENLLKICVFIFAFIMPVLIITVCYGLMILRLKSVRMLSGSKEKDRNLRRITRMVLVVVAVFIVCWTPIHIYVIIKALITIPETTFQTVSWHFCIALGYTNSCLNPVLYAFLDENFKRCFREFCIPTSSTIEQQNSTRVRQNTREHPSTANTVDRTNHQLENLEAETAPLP
# Chain of Delta-type opioid receptor (Rattus norvegicus) (P33533 whole entry): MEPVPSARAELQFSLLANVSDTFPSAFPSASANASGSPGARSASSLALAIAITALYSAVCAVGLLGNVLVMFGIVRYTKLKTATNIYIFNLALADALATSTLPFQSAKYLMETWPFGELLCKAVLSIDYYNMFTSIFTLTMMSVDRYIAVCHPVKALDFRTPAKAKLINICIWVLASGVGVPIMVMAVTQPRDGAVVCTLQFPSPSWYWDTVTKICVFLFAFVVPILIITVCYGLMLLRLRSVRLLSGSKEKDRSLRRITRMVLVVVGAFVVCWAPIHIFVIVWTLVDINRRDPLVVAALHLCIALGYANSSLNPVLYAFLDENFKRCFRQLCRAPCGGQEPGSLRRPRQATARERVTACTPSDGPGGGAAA
SMILES,Ki [1] [nM],inhibition [2] [%],EC50 [3] [nM],Efficacy [4] [%]
NC(=O)[C@@H]1CSC([C@H](Cc2c[nH]c3ccccc23)NC(=O)[C@@H]2CCCN2C(=O)[C@@H](N)Cc2ccc(O)cc2)N1 (stereo partly drawn),178,67.8,28,70
NC(=O)[C@@H]1CCCN1C(=O)[C@H](Cc1ccccc1)NC(=O)[C@@H]1CCCN1C(=O)[C@@H](N)Cc1ccc(O)cc1 (H-YPFP-NH2) [listing 1 of 2 here],25.6,–,13,–
NC(=O)[C@@H]1CCCN1C(=O)[C@H](Cc1ccccc1)NC(=O)[C@@H]1CSC([C@@H](N)Cc2ccc(O)cc2)N1 (stereo partly drawn),–,10.2,–,17
CN(C)C(=O)C(CCN1CCC(O)(c2ccc(Cl)cc2)CC1)(c1ccccc1)c1ccccc1 [LOPERAMIDE],–,–,489,11
NC(=O)[C@H]1CCCN1C(=O)[C@H](Cc1ccccc1)NC(=O)[C@@H]1CCCN1C(=O)[C@@H](N)Cc1ccc(O)cc1 (H-YPF[dP]-NH2),–,23.6,–,–
NC(=O)[C@@H]1CSC([C@@H](Cc2ccccc2)NC(=O)[C@@H]2CCCN2C(=O)[C@@H](N)Cc2ccc(O)cc2)N1 (stereo partly drawn),290,42.2,36,71
NC(=O)[C@@H]1CSC([C@H](Cc2ccccc2)NC(=O)[C@@H]2CCCN2C(=O)[C@@H](N)Cc2ccc(O)cc2)N1 (stereo partly drawn),14.1,22.7,9.7,65
CN1CC[C@]23c4c5ccc(O)c4O[C@H]2[C@@H](O)C=C[C@H]3[C@H]1C5 [MORPHINE],–,–,–,66
C[C@@H](NC(=O)[C@@H](N)Cc1ccc(O)cc1)C(=O)NCC(=O)N(C)[C@@H](Cc1ccccc1)C(=O)NCCO [DAMGO],–,–,36.2,61
NC(=O)[C@@H]1CCCN1C(=O)[C@H](Cc1ccccc1)NC(=O)[C@@H]1CCCN1C(=O)[C@@H](N)Cc1ccc(O)cc1 (H-YPFP-NH2) [listing 2 of 2 here],–,–,–,65
